# Shown are actives, neighbours in structure and some others; about 3.8% of the full set was active somewhere.
# rCAG binder – binds r(CAG) RNA repeats; AID 651821; inhibition, % at 3 µM; 370,000 tested, 1.3% active; r(CAG) RNA repeat, TO-PRO-1 dye displacement fluorescence;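 active = inhibition above the plate cutoff, the mean of all test compounds on that plate plus 3 SD, cut at about 35% in these data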;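 also: 0% = DMSO alone and 100% = 100 µM mitoxantrone as full dye displacement; higher means more dye released from RNA so lower well fluorescence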
# MPTP inh – inhibitors of mitochondrial permeability transition pore | isolated mouse mitochondria, Ca2+ swelling absorbance, 30 min | inhibition, % at 10 µM | 360,000 tested, 1.4% active | AID 602449;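 active = inhibition of 50% or more, scaled per plate between neutral and stimulator controls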;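 also: 0% = DMSO wells given calcium and 100% = 1 mM EGTA wells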
# V-ATPase pH – yeast V-ATPase proton transport regulation by pHLuorin; response, % at 10 µM; S. cerevisiae, pHLuorin cytosolic pH fluorescence; AID 504577; 350,000 tested, 0.37% active; in the data active = response mostly above about 7.3%, no sharp cut-off; inactive = mostly below about 5.4%; also: actives read high
# B2AR ag – agonists of human beta-2 adrenergic receptor inducing internalization; 340,000 tested, 0.43% active; Am2.2-beta2AR cells, FAP receptor internalization, flow cytometry; AID 504454; response, % (no concentration beside the values);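 active = response above a set limit, near 3 SD of response in nonfluorescent compounds, cut at about 42% in these data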
# Target sequence (P07550 whole entry, looked up): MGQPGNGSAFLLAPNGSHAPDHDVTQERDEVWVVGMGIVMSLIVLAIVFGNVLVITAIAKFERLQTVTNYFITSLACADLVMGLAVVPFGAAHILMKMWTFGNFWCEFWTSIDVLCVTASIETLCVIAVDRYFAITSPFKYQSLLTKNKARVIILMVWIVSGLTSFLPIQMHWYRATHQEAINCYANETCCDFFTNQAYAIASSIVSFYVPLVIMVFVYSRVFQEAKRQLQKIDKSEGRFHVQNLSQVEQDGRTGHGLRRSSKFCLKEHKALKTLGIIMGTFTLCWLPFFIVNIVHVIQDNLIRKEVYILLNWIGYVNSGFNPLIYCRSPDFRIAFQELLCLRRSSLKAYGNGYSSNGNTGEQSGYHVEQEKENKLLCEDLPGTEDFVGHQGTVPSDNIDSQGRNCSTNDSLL
# Granule exo inh – blocks lytic granule exocytosis; 360,000 tested, 0.66% active; inhibition, % at 10 µM; TALL-104 LAMP-1 surface exposure, flow cytometry; cells stimulated with thapsigargin and PMA; AID 651702;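 active = inhibition above about 55%, limit read from the data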
# T cell HTS – T cell immune modulation candidate | AID 2052 | 2C CD8+ T cell-vesicle binding, flow cytometry; hits give low values | 330,000 tested, 0.068% active | response (vesicle binding), % at 7 µM;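 active = response, share of CD8 T cells binding vesicles, and their 90th percentile fluorescence all below set limits, cut at about 80% in these data, passing the limit was not always enough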;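 also: values below 100% mean blocked vesicle binding to the CD8+ T cells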
#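 Material: murine 2C transgenic CD8+ T lymphocytes / Also added: QL9-peptide-loaded Drosophila micro-vesicles bearing Ld, ICAM-1 and B7-1 / Schedule: binding step 1.5 h, 37 °C, antibody labelling 20 min, ice / Signal: flow cytometry, PE anti-B7-1 (FL2) versus Alexa647 anti-CD8 (FL8), PFA-fixed / Evaluation: percent CD8+ FL2 mean versus row control / Benchmarks: naked versus QL9-loaded vesicles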
# MPTP counter – mitochondrial membrane potential, counter-screen; shares compounds with MPTP inh; isolated mitochondria, Rhodamine 123 fluorescence; inhibition, % at 10 µM; 5,000 tested, 78% active; AID 624504; in the data active = inhibition above about 22%;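 also: 0% = DMSO vehicle and 100% = positive control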
# MPTP abs DR – dose response confirmation of mitochondrial permeability transition pore inhibitors; shares compounds with MPTP inh; IC50, µM; isolated mitochondria swelling, absorbance; 780 tested, 58% active; in the data active = IC50 below about 20 µM
# MPTP counter DR – counter-screen for mitochondrial permeability transition pore inhibitors, dose response. shares compounds with MPTP inh. isolated mitochondria counterscreen, fluorescence read-out. IC50, µM. 780 tested, 49% active; in the data active = IC50 below about 80 µM
# Active calls of the source: *; x = no result given.
SMILES,rCAG binder,MPTP inh,V-ATPase pH,B2AR ag,Granule exo inh,T cell HTS,MPTP counter,others
Nn1c(SCC(=O)Nc2cccc3ccccc23)nnc1-c1n[nH]c2c1CCC2,3,x,x,x,x,x,x,
CCN(CC)CCCNC(=O)c1cc(-c2ccc(O)cc2)on1,1,-2,3,-7,1,798,x,
NS(=O)(=O)c1ccc(NC(=S)N2CCN(c3cccc(Cl)c3)CC2)cc1,10,3,-1,4,-4,181,x,
CCC(C)(C)c1ccc(Oc2ccc(N)cc2)cc1,-4,9,-2,29,0,x,x,
Oc1cccc2c(NC(=S)Nc3ccc(OC(F)F)cc3)cccc12,10,62*,12,1,7,226,80*,
CCOCC(O)CSCc1ccc(Cl)cc1 (configuration not stated),-4,1,-5,7,0,364,x,
O=C(Nc1ccc(Cl)cc1)Nc1ccc(N2CCCC2)c(S(=O)(=O)Nc2ccccc2Cl)c1,33,98*,1,17,8,565,48*,
CCCCCCC12C(=Cc3cc(C)ccc31)c1ccccc1C(CC(=O)NCc1ccccc1)N2C(=O)OC (configuration not stated),6,x,x,x,x,x,x,
C=CCC(C(=O)Oc1c(C(C)(C)C)cc(C)cc1C(C)(C)C)c1ccccc1 (configuration not stated),1,55*,-3,8,-2,801,-9,MPTP abs DR=6.9*;MPTP counter DR=>80
N#CC1=C(N)SC(N)=C(C#N)C1Cc1ccccc1,14,77*,5,-7,0,370,73*,
CCCCNC(=O)c1sc(=S)n2c1[nH]c(=O)c1ccccc12,32,96*,-2,5,0,777,80*,
COc1ccc(Cn2cc(CN3[C@@H](Cc4ccccc4)COc4cc(Br)ccc4S3(=O)=O)nn2)cc1,7,x,x,x,x,x,x,
COc1ccc(-n2ccc(=O)c(C(=O)Nc3ccc(S(=O)(=O)Nc4nccs4)cc3)n2)cc1,18,2,-4,15,-12,664,x,
CCCCN1C(=N)N([C@@H](CCC)CN2CCC[C@H]2CN2C(N)=NC[C@@H]2Cc2ccccc2)C[C@H]1[C@H](C)CC,11,81*,6,-2,-1,363,-6,
COc1ccccc1NC(=O)Nc1ccc(F)c(F)c1,2,81*,-3,9,1,369,68*,
N#C/C(=N\Nc1ccccc1Cl)C(=O)c1ccccc1,29,91*,-2,5,3,189,102*,
COc1ccc(C(=O)CSc2nnc(-c3cccnc3)n2-c2ccc(C)cc2)cc1,2,x,x,x,x,x,x,
CC(=O)c1ccc(OCc2nnn(CC(=O)O)c2-c2ccccc2)cc1,7,0,x,x,-4,x,x,
CCOC(=O)c1ccc(NC(=O)CCc2nc(-c3ccc(C)cc3)no2)cc1,-1,85*,-5,-3,0,460,85*,
O=C(Nc1nc2ncccn2c1-c1ccccc1)c1ccc(F)cc1,2,x,x,x,x,x,x,
CCOC(=O)c1c(C)oc2c1cc(O)c1ccccc12,8,0,7,-5,45,499,x,
O=C(c1ccncc1)N1CCC(Oc2cccnc2)CC1,0,x,x,x,x,x,x,
CC(C)C[C@H]1COc2cccc(N3CCCC3)c2S(=O)(=O)N1C,1,x,x,x,x,x,x,
Clc1ccc(-n2c(SCc3cccc4ccccc34)nnc2-c2ccco2)cc1,5,x,x,x,x,x,x,
COC(=O)C1=C(C)N(Cc2ccc(C(F)(F)F)cc2)C(=NCc2ccc(C(F)(F)F)cc2)NC1c1cccc(F)c1 (configuration not stated),2,x,x,x,x,x,x,
SMILES,rCAG binder,MPTP inh,V-ATPase pH,B2AR ag,Granule exo inh,T cell HTS,MPTP counter,others
COc1ccc2nc3cc(Cl)ccc3c(Nc3cc(CN4CCCC4)c(O)c(CN4CCCC4)c3)c2n1,15,72*,x,x,46,562,-26,
O=C(NC(=S)NNC(=O)c1ccccc1O)c1ccco1,2,0,8,1,4,274,x,
CCOc1ccc(-n2c(SCC(=O)c3ccc4ccccc4c3)nnc2-c2ccco2)cc1,21,x,x,x,x,x,x,
O=C(CN(CCc1ccccc1)S(=O)(=O)c1ccc(F)cc1)N1CCOCC1,5,x,x,x,x,x,x,
O=C(N/N=C/c1cccc(O)c1)c1csc2ccccc12,4,108*,7,11,-15,261,2,MPTP abs DR=1.1*;MPTP counter DR=>80
O=C(NCc1ccc2c(c1)OCO2)Nc1ccc([N+](=O)[O-])cc1,2,81*,0,-3,0,567,83*,
CSc1nc(N)nc(SCC(=O)Nc2cccc(F)c2)c1C#N,10,93*,0,-15,-4,303,87*,
CCOc1ccc(-n2c(SCC(=O)Nc3ccc4c(c3)OCCO4)nnc2-c2ccncc2)cc1,2,x,x,x,x,x,x,
Cc1cn2c(N)c(C=C3C=C(Cl)C(=O)C(Cl)=C3)c(=O)nc2s1,3,87*,-1,-37,9,x,83*,
CCOC(=O)N1CCN(S(=O)(=O)c2ccc(C(=O)N(CCCN(C)C)c3nc4c(C)c(C)ccc4s3)cc2)CC1,-2,75*,0,10,17,205,-13,MPTP abs DR=5.5*;MPTP counter DR=>80
Cc1nc(NS(=O)(=O)c2ccccc2)sc1NC(=O)Nc1ccccc1,23,-1,0,-5,0,490,x,
CCNC(=S)Nc1ccc(Cl)c(C(F)(F)F)c1,-1,91*,-1,3,2,480,95*,
CC(=O)c1ccc(Nc2nc3ccccc3nc2NS(=O)(=O)c2cccs2)cc1,33,83*,-1,14,28,186,32*,
C/C(=N\O)C(C)(C)Nc1cccc(F)c1,1,0,2,-3,-2,272,x,
COc1ccc(-c2nc3ccc(C)cn3c2Cc2ccccc2C(F)(F)F)cc1OC,2,x,x,x,x,x,x,
Cc1cc(/C=C2\SC(=S)N(C)C2=O)c(C)n1-c1ccccc1O,17,92*,0,-81,9,505,67*,
CCC(Sc1nc(-c2ccccc2)cc(=O)[nH]1)C(=O)O (configuration not stated),2,0,1,-1,-9,289,x,
O=[N+]([O-])c1ccc(-c2cnc(SCc3ccccc3Cl)[nH]2)cc1,7,37,0,-4,14,167,x,
O=C(Nc1cc(Sc2ccccn2)cc([N+](=O)[O-])c1)c1ccc(Cl)cc1,-3,53*,2,2,7,120,72*,
CN(Cc1cn(Cc2ccccc2)nn1)S(=O)(=O)c1ccc(F)cc1Br,5,x,x,x,x,x,x,
O=C(NC(Nc1nc2ccc([N+](=O)[O-])cc2s1)(C(F)(F)F)C(F)(F)F)c1cccnc1,12,87*,3,21,-2,144,97*,

# Screens deposited in PubChem by several laboratories.
